From ChEMBL document CHEMBL4808178 (J Med Chem, 2021)
The source made the active and inactive calls. The rule behind the calls is not given here.

Assays:
[1] = Toxicity in BALB/c mouse xenografted with human HCT116 cells assessed as effect on kidney tissue at 60 to 90 mg/kg, po administered twice daily for 4 weeks and measured every 3 days by HE staining based assay; assay type: organism-based, HCT-116; details: in vivo, 672 h, dose 60-90 mg/kg
In short: (§1)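 Male 5-week BALB/c nude mice (16−18 g), 0.2 mL of 5 × 10⁷ cells/mL HCT-116 injected into right armpit; at ~100 mm³ randomized, 5/group; intragastric 60 or 90 mg/kg twice daily for 4 weeks; tumor volume and body weight every 3 days; after sacrifice heart, liver, spleen, lung, kidney HE-stained.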

[2] = system: HCT-116; experiment: Inhibition of cell stemness in human HCT116 cells assessed as reduction in Nanog mRNA transcription levels at 20 uM after 24 hrs by RT-qPCR analysis; assay type: functional, cell-based
In short: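 Sorted ALDH⁺ HCT-116 cells treated 24 h; TRIZOL RNA, one-step RT-qPCR (RT 10 min 55 °C; 95 °C 1 min; 39 cycles 95 °C 10 s/60 °C 30 s) with melting-curve check; β-actin reference; fold change by 2^−ΔΔCt; t test, mean ± SD, n = 3.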

[3] = system: HCT-116; experiment: Induction of cell cycle arrest in human HCT116 cells assessed as accumulation at G0/G1 phase at 20 uM after 24 hrs by propidium iodide-staining based flow cytometry (reference value: 48.89%); assay type: functional
[4] = system: HCT-116; experiment: Induction of apoptosis in human HCT116 cells assessed as increase in Cyt c protein expression at 20 uM incubated for 24 hrs by Western blot analysis; assay type: functional, cell-based
In short: (§2)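 HCT-116 cells at 2 × 10⁵ cells/mL in DMEM/10% FBS, grown 12 h at 37 °C, then treated 24 h (vehicle DMSO). Lysates quantified by BCA, run on 10% SDS-PAGE, PVDF transfer, blocked in 5% milk/TBST, primary antibodies 4 °C overnight, HRP secondary 2 h, chemiluminescent detection; normalized to β-actin, n = 3.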

[5] = system: HCT-116; experiment: Induction of apoptosis in human HCT116 cells assessed as viable cells at 5 uM after 24 hrs by annexin V-FITC/propidium iodide staining based flow cytometry (reference value: 88.3%); assay type: functional; details: read-out: Activity
[6] = system: HCT-116; experiment: Induction of apoptosis in human HCT116 cells assessed as early apoptotic cells at 10 uM after 24 hrs by annexin V-FITC/propidium iodide staining based flow cytometry (reference value: 1%); assay type: functional
[7] = system: HCT-116; experiment: Induction of apoptosis in human HCT116 cells assessed as early apoptotic cells at 20 uM after 24 hrs by annexin V-FITC/propidium iodide staining based flow cytometry (reference value: 1%); assay type: functional
[8] = system: MCF7; experiment: Cytotoxicity against human MCF7 cells assessed as reduction in cell viability incubated for 72 hrs by MTT assay; assay type: functional, cell-based; details: MCF7, 72 h
In short: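 About 5 × 10³ cells/well, seeded overnight at 37 °C, 5% CO₂, in DMEM or RPMI-1640 with 10% FBS and antibiotics. DMSO-dissolved compounds diluted in medium, exposure 72 h.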

[9] = target: Serine/threonine-protein kinase PLK1 (Homo sapiens) (UniProt P53350); experiment: Inhibition of PLK1 (unknown origin) assessed as residual activity at 1 uM relative to control
In short: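 Commercial profiling service against a 208-kinase panel; single concentration 1 μmol/L; residual kinase activity expressed relative to control.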

[10] = system: HCT-116; experiment: Inhibition of cell invasion in human HCT-116 cells at 5 uM after 24 hrs by crystal violet staining based inverted microscopic analysis; assay type: functional
In short: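 Transwell chambers ([…]); 1 × 10⁵ HCT-116 cells in serum-free medium in upper compartment, DMEM + 10% FBS as chemoattractant below; treated 24 h (vehicle DMSO); non-invading cells swabbed off, lower-surface cells crystal violet stained 30 min, counted by inverted microscope; mean ± SD, n = 3.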

[11] = system: HCT-116; experiment: Induction of apoptosis in human HCT116 cells assessed as reduction in Bcl2 protein expression at 20 uM incubated for 24 hrs by Western blot analysis; assay type: functional, cell-based; in short: as §2
[12] = system: HCT-116; experiment: Antitumor activity against human HCT116 cells xenografted in BALB/c athymic nude mouse assessed as tumor growth inhibition at 60 mg/kg, po administered twice daily for 4 weeks and measured every 3 days; assay type: functional; details: HCT-116, po, 672 h, read-out: TGI
In short: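 Male BALB/c athymic nude mice, 5 weeks old, 16−18 g, given 0.2 mL of 5 × 10⁷ cells/mL HCT-116 in right armpit. At about 100 mm³, randomized to groups of five; intragastric dosing twice daily for 4 weeks. Tumor volume and body weight every 3 days; tumors weighed after sacrifice; organs HE-stained.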

[13] = system: HCT-116; experiment: Inhibition of cell stemness in human HCT116 cells assessed as inhibition of CD44+/CD133+ expression at 20 uM after 24 hrs by flow cytometry analysis; assay type: functional
In short: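 ALDH⁺ HCT-116 subpopulation sorted by flow cytometry; 2 × 10⁵ cells/well seeded overnight at 37 °C, 5% CO₂; treated 20 μM for 24 h (vehicle DMSO); stained with PE anti-CD133 and FITC anti-CD44 30 min; CD44⁺/CD133⁺ read by flow cytometry.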

[14] = Toxicity in BALB/c mouse xenografted with human HCT116 cells assessed as effect on lung tissue at 60 to 90 mg/kg, po administered twice daily for 4 weeks and measured every 3 days by HE staining based assay; assay type: organism-based, HCT-116; details: in vivo, 672 h, dose 60-90 mg/kg; in short: as §1

Sequence of Serine/threonine-protein kinase PLK1 (Homo sapiens) (P53350 whole entry): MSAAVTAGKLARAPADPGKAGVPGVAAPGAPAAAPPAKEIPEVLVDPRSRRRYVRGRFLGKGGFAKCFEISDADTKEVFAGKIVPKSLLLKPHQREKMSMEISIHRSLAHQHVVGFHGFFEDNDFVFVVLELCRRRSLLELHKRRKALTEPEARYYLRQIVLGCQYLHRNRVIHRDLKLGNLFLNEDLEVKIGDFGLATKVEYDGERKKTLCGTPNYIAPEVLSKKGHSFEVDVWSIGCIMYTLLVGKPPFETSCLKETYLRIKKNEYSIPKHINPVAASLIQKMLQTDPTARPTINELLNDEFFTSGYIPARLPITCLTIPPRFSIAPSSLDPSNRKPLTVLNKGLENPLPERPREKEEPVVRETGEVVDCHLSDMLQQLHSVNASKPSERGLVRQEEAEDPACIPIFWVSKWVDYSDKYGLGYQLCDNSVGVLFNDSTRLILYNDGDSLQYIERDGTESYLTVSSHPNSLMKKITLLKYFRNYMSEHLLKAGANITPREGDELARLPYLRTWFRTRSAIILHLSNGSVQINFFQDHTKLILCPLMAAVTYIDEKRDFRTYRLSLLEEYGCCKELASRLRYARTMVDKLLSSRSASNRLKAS

- Activity [9]: 40.5%
Compound: O=C(NCCO)c1ccc2c(c1)nc(Nc1cccc(Cl)c1)c1ccncc12
- Activity [1]: Non-Toxic
- inhibition [2]: Active
- Activity [3]: 72.92%
- Activity [4]: Active
- viability at 5 µM [5]: 60.7%
- Activity [6]: 12.6%
- Activity [7]: 22.5%
- IC50 [8]: 7.5 µM
- Activity [10]: Active
- Activity [11]: Active
- inhibition in vivo at 60 mg/kg [12]: 59%
- inhibition at 20 µM [13]: 84%
- Activity [14]: Non-Toxic
